Tests used:
[1] = molecular target: Proto-oncogene tyrosine-protein kinase Src (Homo sapiens) (UniProt P12931); test: Inhibition of cSRC
[2] = molecular target: Platelet-derived growth factor receptor beta (Homo sapiens) (UniProt P09619); test: Inhibition of PDGFRB
[3] = molecular target: T1, Tyrosine-protein kinase JAK3 (Homo sapiens) (UniProt P52333); test: Inhibition of JAK3
T1 sequence (whole entry): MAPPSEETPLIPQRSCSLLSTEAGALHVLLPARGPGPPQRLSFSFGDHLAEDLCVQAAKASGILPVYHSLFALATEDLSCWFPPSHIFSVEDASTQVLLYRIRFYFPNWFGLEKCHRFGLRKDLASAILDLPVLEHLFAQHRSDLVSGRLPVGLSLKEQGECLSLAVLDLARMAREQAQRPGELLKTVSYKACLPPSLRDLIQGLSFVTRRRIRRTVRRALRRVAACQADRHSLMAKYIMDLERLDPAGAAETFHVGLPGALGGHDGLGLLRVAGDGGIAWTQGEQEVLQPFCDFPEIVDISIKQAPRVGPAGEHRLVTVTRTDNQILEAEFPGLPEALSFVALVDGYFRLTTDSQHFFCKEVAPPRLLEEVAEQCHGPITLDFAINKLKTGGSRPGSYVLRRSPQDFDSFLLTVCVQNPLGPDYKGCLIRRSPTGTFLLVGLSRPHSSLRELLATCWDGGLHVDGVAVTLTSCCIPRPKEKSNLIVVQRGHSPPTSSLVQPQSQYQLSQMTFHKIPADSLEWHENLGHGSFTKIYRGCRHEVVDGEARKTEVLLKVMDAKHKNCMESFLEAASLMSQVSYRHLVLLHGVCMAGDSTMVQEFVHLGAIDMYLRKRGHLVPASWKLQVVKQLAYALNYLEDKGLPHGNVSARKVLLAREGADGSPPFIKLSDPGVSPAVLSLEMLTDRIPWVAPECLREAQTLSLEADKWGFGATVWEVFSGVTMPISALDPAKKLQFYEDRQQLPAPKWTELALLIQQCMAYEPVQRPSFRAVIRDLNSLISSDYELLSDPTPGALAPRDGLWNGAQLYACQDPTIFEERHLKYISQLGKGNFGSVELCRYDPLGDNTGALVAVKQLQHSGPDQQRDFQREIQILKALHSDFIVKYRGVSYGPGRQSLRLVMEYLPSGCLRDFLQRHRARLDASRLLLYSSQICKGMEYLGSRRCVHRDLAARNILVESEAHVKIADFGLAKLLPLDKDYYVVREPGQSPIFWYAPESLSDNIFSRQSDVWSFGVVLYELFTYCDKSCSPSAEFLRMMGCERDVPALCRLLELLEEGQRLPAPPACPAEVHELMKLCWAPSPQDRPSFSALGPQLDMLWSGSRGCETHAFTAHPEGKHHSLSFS

[4] = molecular target: Protein kinase C alpha type (Homo sapiens) (UniProt P17252); test: Inhibition of PKCalpha
[5] = molecular target: Epidermal growth factor receptor (Homo sapiens) (UniProt P00533); test: Inhibition of EGFR
Sequence of Epidermal growth factor receptor (Homo sapiens) (P00533 whole entry): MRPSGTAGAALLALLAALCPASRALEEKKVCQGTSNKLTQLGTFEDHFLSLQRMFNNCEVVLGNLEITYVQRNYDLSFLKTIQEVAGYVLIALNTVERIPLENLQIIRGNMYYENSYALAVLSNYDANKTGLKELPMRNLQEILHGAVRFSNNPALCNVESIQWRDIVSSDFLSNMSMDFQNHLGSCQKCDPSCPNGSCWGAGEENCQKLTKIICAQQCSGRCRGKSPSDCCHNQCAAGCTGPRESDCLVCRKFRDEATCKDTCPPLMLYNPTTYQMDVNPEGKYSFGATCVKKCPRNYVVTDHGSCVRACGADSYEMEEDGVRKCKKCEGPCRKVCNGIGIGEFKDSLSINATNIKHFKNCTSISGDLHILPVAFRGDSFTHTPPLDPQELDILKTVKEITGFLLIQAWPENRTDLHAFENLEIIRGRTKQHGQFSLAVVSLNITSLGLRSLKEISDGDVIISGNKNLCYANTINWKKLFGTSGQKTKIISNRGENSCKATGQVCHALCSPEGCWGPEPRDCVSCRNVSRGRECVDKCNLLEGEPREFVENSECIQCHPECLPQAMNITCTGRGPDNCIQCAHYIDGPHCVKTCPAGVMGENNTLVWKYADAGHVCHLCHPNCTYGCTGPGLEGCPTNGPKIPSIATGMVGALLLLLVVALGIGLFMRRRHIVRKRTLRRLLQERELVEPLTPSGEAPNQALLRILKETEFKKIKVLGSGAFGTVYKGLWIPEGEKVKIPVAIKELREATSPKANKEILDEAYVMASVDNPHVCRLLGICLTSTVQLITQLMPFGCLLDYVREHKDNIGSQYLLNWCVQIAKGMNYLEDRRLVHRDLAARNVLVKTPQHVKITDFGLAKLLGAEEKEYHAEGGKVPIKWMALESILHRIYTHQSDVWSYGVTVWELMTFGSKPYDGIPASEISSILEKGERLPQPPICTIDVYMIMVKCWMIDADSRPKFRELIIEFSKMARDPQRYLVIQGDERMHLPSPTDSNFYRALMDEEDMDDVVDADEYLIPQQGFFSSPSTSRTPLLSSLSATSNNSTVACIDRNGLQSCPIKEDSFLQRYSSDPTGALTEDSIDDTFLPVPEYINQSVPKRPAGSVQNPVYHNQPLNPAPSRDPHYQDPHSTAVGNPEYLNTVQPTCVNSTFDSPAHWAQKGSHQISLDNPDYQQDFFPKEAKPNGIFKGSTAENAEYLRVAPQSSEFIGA

[6] = molecular target: Epidermal growth factor receptor and ErbB2 (HER1 and HER2) (Homo sapiens) (UniProt P04626+P00533); test: Selectivity for erbB2 over EGFR; type: protein assay
Method in brief: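 Cell selectivity: IC50 ratio between two NIH3T3 lines run under identical conditions, one carrying human EGFR and one carrying the EGFR-extracellular/erbB2-intracellular chimera. Each line takes 2 h inhibitor, then 15 min human recombinant EGF. Phosphotyrosine measured with HRP-PY-54 and TMB at 450 nm.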

[7] = molecular target: T2, Receptor tyrosine-protein kinase erbB-2 (Homo sapiens, UniProt P04626); test: Inhibition of erbB2 in NH3T3 cells; type: cell-based
T2 sequence (P04626 whole entry, the tested form may be a part): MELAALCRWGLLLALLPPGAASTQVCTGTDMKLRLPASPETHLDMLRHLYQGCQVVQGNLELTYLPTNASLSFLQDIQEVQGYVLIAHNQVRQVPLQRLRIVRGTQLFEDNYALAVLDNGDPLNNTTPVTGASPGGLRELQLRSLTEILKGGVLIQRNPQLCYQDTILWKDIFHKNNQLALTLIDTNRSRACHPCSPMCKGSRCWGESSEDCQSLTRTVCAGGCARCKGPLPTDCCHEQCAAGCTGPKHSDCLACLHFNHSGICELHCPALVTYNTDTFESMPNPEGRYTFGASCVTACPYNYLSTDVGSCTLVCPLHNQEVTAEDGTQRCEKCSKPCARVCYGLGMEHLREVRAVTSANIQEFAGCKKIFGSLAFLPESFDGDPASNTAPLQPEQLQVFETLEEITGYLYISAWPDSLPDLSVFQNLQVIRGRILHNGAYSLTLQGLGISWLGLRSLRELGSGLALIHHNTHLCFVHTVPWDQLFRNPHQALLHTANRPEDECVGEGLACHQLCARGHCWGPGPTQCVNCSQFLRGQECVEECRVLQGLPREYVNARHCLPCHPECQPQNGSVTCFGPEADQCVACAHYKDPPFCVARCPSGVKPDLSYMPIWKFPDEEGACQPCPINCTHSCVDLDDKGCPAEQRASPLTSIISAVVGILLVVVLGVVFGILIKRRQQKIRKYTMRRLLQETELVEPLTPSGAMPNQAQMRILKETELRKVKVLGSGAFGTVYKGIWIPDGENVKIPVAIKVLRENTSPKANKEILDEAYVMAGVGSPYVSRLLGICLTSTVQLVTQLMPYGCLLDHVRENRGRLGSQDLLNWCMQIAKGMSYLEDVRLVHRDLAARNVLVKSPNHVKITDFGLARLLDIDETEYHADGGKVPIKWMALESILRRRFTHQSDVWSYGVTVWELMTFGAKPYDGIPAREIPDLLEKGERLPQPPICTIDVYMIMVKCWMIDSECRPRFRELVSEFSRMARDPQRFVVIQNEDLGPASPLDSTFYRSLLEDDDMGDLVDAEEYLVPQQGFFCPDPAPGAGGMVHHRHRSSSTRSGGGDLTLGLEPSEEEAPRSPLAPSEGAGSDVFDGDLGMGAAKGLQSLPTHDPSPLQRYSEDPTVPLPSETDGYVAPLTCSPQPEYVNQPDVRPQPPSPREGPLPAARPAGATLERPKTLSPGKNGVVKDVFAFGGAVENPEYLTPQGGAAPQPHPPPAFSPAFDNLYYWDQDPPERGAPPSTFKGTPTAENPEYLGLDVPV
Method in brief: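 NIH3T3 cells expressing a chimera of EGFR extracellular and erbB2 intracellular domains are plated, exposed to inhibitor for 2 h, then stimulated with human recombinant EGF for 15 min. Receptor phosphotyrosine read with HRP-PY-54 antibody and TMB, A450. IC50 is the mean of at least two experiments.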

[8] = Permeability from apical to basolateral side of Caco-2 cell membrane; type: ADME, cell-based; conditions: human, read-out: permeability
[9] = molecular target: Insulin receptor (Homo sapiens) (UniProt P06213); test: Inhibition of IRK
[10] = molecular target: Wee1-like protein kinase (Homo sapiens) (UniProt P30291); test: Inhibition of Wee1
Sequence of Wee1-like protein kinase (Homo sapiens) (P30291 whole entry, looked up): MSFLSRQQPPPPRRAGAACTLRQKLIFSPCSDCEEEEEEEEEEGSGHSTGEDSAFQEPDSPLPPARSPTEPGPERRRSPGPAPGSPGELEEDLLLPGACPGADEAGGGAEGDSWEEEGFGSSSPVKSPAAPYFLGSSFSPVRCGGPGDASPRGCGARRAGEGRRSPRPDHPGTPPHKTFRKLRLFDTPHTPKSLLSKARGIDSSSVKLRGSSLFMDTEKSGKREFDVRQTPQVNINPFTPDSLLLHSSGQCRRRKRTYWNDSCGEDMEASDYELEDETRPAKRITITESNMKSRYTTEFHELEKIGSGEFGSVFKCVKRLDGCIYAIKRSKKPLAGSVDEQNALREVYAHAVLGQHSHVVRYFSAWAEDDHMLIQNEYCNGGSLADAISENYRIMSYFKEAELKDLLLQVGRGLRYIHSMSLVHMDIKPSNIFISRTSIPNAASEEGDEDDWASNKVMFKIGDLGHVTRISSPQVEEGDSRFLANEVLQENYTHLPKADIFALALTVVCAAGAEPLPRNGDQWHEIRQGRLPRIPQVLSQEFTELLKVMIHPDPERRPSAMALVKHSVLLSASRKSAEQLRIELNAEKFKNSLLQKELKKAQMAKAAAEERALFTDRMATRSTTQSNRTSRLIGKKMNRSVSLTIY

[11] = molecular target: Cyclin-dependent kinase 2 (Homo sapiens) (UniProt P24941); test: Inhibition of CDK2
[12] = molecular target: Tyrosine-protein kinase Fes/Fps (Homo sapiens) (UniProt P07332); test: Inhibition of FES
[13] = molecular target: T2, Receptor tyrosine-protein kinase erbB-2; test: Inhibition of erbB2 expressed in Sf9 cells
Method in brief: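 GST-tagged erbB2 intracellular domain (residues 675–1255) made in baculovirus/Sf9 and purified; ~15 ng enzyme phosphorylates poly(Glu,Tyr) with 1 mM ATP plus inhibitor over 6 min. Phosphotyrosine detected by HRP-PY-54 antibody and TMB, A450. IC50 is the mean of at least two experiments.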

[14] = molecular target: cAMP-dependent protein kinase (PKA) (Homo sapiens) (UniProt P22694+P17612+P22612); test: Inhibition of PKA; type: protein assay
[15] = molecular target: Protein kinase C theta type (Homo sapiens) (UniProt Q04759); test: Inhibition of PKCtheta
Sequence of Protein kinase C theta type (Homo sapiens) (Q04759 whole entry, looked up): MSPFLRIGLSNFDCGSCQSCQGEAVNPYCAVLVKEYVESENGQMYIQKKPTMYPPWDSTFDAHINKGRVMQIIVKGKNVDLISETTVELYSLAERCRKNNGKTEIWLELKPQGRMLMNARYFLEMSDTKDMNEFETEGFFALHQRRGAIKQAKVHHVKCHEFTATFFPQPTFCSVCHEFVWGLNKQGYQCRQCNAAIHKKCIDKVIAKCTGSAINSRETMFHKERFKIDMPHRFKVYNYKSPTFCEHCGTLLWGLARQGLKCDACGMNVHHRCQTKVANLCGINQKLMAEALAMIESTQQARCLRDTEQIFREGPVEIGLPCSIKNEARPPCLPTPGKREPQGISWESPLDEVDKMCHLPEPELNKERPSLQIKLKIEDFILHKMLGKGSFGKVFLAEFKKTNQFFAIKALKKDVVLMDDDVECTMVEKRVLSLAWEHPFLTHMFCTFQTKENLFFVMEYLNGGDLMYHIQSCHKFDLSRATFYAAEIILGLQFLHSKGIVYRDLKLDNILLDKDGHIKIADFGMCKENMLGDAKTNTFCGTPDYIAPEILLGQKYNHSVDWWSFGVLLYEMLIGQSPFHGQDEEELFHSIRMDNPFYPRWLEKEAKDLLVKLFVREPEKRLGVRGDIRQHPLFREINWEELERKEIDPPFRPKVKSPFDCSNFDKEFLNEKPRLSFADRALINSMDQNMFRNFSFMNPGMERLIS

[16] = molecular target: Tyrosine-protein kinase Lck (Homo sapiens) (UniProt P06239); test: Inhibition of LCK
Sequence of Tyrosine-protein kinase Lck (Homo sapiens) (P06239 2-509 limits assumed): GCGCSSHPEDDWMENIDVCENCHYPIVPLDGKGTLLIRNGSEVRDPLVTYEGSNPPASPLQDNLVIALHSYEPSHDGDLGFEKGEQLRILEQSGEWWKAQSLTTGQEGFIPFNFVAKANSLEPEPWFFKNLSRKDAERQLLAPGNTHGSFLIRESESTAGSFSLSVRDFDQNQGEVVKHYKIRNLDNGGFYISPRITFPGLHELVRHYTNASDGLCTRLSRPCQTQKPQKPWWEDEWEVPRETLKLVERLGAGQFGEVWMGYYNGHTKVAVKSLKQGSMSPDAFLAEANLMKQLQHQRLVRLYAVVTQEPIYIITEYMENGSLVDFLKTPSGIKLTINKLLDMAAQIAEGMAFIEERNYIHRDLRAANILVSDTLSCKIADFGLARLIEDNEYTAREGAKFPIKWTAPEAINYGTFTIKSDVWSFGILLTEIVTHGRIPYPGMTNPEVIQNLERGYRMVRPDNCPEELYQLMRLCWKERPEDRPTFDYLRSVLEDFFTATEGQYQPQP

[17] = molecular target: Insulin-like growth factor 1 receptor (Homo sapiens) (UniProt P08069); test: Inhibition of IGF1R
[18] = molecular target: Cyclin-dependent kinase 5 (Homo sapiens) (UniProt Q00535); test: Inhibition of CDK5

Sequence of Proto-oncogene tyrosine-protein kinase Src (Homo sapiens) (P12931 2-536 limits assumed): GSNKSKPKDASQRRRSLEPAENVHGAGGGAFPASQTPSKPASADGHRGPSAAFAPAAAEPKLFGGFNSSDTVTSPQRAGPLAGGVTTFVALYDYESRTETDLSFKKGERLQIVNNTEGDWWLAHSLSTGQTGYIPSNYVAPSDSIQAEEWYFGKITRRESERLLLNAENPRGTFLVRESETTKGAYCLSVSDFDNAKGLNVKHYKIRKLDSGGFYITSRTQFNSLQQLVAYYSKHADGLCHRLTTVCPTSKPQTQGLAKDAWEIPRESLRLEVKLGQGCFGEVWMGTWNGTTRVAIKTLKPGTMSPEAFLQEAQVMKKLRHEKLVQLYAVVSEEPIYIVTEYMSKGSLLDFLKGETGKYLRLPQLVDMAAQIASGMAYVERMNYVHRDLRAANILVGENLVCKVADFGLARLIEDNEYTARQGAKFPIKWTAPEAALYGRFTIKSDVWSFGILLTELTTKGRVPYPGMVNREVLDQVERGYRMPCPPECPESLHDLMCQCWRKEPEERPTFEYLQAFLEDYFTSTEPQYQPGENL

Activity [1]: > 10 µM
Activity [2]: > 10 µM
Activity [3]: > 10 µM
Activity [4]: > 10 µM
Activity [5]: > 10 µM
Selectivity ratio [6]: > 410
IC50 [7]: 24 nM
Papp A→B [8]: 15.4 ×10⁻⁶ cm/s
Activity [9]: > 10 µM
Activity [10]: > 10 µM
Activity [11]: > 10 µM
Activity [12]: > 10 µM
IC50 [13]: 21 nM
Activity [14]: > 10 µM
Activity [15]: > 10 µM
Activity [16]: > 10 µM
Activity [17]: > 10 µM
Activity [18]: > 10 µM
SMILES: Cc1cc(Nc2ncnc3cnc(N4CCOCC4)cc23)ccc1Oc1ccc(C(=O)NCC(C)(C)C)cc1
